Most compounds without a hit are left out; they make up all but 1.1% or so of the library.
Diaph act CS = diaphorase activation or chemical reduction counter-screen; 190,000 tested, 0.005% active; AID 1229; Diaphorase/resazurin coupled assay, resorufin fluorescence, 16 min; stronger effect = higher value; 1 = vehicle wells, 0 = NADH-free wells; activation factor at 20 µM;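 active = diaphorase activity raised at least twofold by the compound at 20 µM; inactive = activation factor below 2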
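Test system: Clostridium kluyveri diaphorase, purified enzyme; input: enzyme 0.07 U/mL final; buffer or medium: 50 mM HEPES pH 7.4 with 4.542 mM MgCl2, 0.005% Tween 20; also added: 0.114 mM NADH and 0.1 mM resazurin, final amounts; schedule: 16 min enzyme reaction, ambient temperature; technique: fluorescence of resorufin, 544 nm excitation, 590 nm emission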
PMI act = phosphomannose isomerase (human) activation; 190,000 tested, 0.005% active; activation factor at 20 µM; P34949; purified human PMI, coupled resazurin fluorescence, 20 min; stronger effect = higher value; 1 = vehicle control, 0 substrate-free wells;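 active = activation factor of 2 or more at 20 µM, relative to plate controls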
Target sequence (P34949 whole entry, looked up): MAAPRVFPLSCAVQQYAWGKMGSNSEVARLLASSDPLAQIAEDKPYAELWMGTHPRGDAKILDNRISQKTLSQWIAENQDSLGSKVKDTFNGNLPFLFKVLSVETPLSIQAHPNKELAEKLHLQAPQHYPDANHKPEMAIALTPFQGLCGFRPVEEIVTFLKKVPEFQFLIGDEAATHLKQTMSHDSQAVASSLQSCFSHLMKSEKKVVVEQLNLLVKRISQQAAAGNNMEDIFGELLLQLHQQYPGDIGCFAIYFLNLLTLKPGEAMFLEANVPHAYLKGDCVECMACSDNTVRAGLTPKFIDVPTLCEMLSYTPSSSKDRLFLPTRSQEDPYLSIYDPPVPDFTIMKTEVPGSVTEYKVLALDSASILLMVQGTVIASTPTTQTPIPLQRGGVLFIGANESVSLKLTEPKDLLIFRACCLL
Diaph inh CS = diaphorase inhibition or chemical oxidation counter-screen | AID 1217 | diaphorase resazurin-to-resorufin fluorescence, NADH, 16 min; bacterial (C. kluyveri) enzyme, not human | inhibition, % at 20 µM | 190,000 tested, 0.69% active;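 active = primary screen inhibition at 20 µM above a set limit, cut at about 50% in these data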;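 also: plate controls were DMSO with full reaction for no effect and wells lacking NADH for full effect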
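Assay system: diaphorase enzyme from Clostridium kluyveri; Input: enzyme working solution with 0.14 U/mL diaphorase; Timing: 16 min at room temperature; Technique: resorufin fluorescence, excitation 544 nm, emission 590 nm; Benchmarks: positive control minus NADH, DMSO neutral control.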
PMI act hi M6P = increases human PMI activity with near-saturating mannose 6-phosphate. activation factor at 20 µM. 190,000 tested, 0.34% active. AID 1216. coupled PMI enzyme assay, resazurin fluorescence, 20 min; stronger effect = higher value; 1 = untreated enzyme, 0 = substrate-free blank;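 active = activation factor of 2 or more at 20 µM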
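Material: human phosphomannose isomerase with PGI, G6PDH, diaphorase coupling enzymes / Reagent: Man-6-P substrate 1.0 mM / Dosing: single compound dose of 20 µM, 1% DMSO final / Incubation: enzyme reaction with compound 20 min at room temperature / Signal: resorufin fluorescence (Ex 544/Em 590 nm) from resazurin via diaphorase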
G6PDH CS = counter-screen for G6PDH assay hits: L. mesenteroides G6PDH inhibition | AID 1020 | 200,000 tested, 0.12% active | inhibition, % at 5 µM | Purified L. mesenteroides G6PDH, diaphorase/resazurin coupled fluorescence, 45 min; in the data active = inhibition above about 50%
Starred values were filed as active, the others as inactive.

SMILES | Diaph act CS | PMI act | Diaph inh CS | PMI act hi M6P | G6PDH CS
COc1ccc(N=Nc2nc3cc(Br)c(Br)cc3n2C)c(OC)c1 | 0.9 | 1.6 | 14.1 | 2.1* | -5.8
Cc1ccc(-n2nnnc2Sc2ccc(S(=O)(=O)NCCN(C)C)cc2[N+](=O)[O-])cc1 | 0.5 | 1 | 53.1* | 0.9 | 10.2
COCC(C)NC(=S)Nc1ccccc1[N+](=O)[O-] (centres undefined) | 1 | 0.9 | 0.0 | 0.9 | 9.0
Cc1ccc(-n2cccc2/C=C2\C(=N)N3N=C(c4ccco4)SC3=NC2=O)cc1 | 0.4 | 1.1 | 55.5* | 1.2 | -1.9
CN(C)/C=N/C(=S)Nc1ccc(Cl)cc1Cl | 0.9 | 0.8 | 13.5 | 0.9 | 13.8
Cc1ccc(S(=O)(=O)n2cnc3cc([N+](=O)[O-])ccc32)cc1C | 0.9 | 1.1 | 5.0 | 1.1 | 8.0
COCCN1C(=O)/C(=C/c2ccc(N3CCCC3)cc2C)SC1=S | 0.7 | 0.8 | 30.4 | 0.8 | 11.7
Cc1c(/C=N/Nc2ccc(F)cc2)c(O)n(C)c(=O)c1C#N | 0.4 | 1.1 | 55.6* | 1.1 | 25.7
Cc1nnc(SCC(=O)NCCc2ccccc2)s1 | 1 | 1 | 1.0 | 1 | 12.1
COC(=O)Cc1ccc(NC(=S)Nc2ccc(N3CCOCC3)cc2)cc1 | 0.8 | 1 | 15.7 | 0.8 | 14.2
Fc1ccc(NC(=S)Nc2ccc3nccnc3c2)cc1 | 0.4 | 0.4 | 64.4* | 0.4 | 37.2
CCOc1cccc2sc(Cl)nc12 | 0.9 | 1 | 7.4 | 1 | 6.8
Cc1ccc(CN2CCN(C(=O)c3ccncc3)CC2)cc1 | 0.8 | 1 | 16.6 | 1.1 | 5.9
COc1cc2c(cc1NC(=O)CSc1ccc(C)cc1)oc1ccccc12 | 0.7 | 0.9 | 31.1 | 0.9 | 0.6
CC1(C)C(=O)NCCN1C(=O)CCC(=O)O | 0.9 | 1 | 8.2 | 1.1 | -3.4
CN(C)CCN(Cc1cc2cc3c(cc2[nH]c1=O)OCCO3)C(=S)NCC1CCCO1 (centres undefined) | 0.5 | 0.8 | 50.1* | 0.7 | 12.6
O=C(c1ccc2snnc2c1)N1CCSCC1 | 0.9 | 1.8 | 8.8 | 2.6* | 5.8
O=c1[nH]c(=O)c2cc([N+](=O)[O-])cc([N+](=O)[O-])c2[nH]1 | 1 | 1.7 | 3.7 | 2.2* | 7.7
O=C(CN1C(=O)c2cccc3cccc(c23)C1=O)NCCN1CCOCC1 | 0.9 | 1 | 9.2 | 1 | -0.8
CC[n+]1c(/C=C(/C)SC)sc2ccccc21 | 0.8 | 1.1 | 18.4 | 1.4 | -1.8
COCCN=c1scc(-c2cccs2)n1/N=C/c1ccc(O)c(O)c1O | 0.3 | 0.3 | 68.8* | 0.5 | -7.3
Cc1ccccc1-c1nsc(SCC(=O)c2ccc(Cl)cc2)n1 | 0.8 | 0.8 | 15.3 | 0.8 | -36.7
CN=C1C([N+](=O)[O-])=CC=C2C1=NC1(CCCCC1)N2O | 0.3 | 0.3 | 71.5* | 0.3 | 39.9
COc1cccc(C(=O)NCCSc2ccc(C)cc2)c1 | 0.9 | 1.2 | 5.9 | 1.2 | 24.4
O=C(COc1ccc(Cl)cc1)N1CCN(C(=O)c2cccs2)CC1 | 0.9 | 1 | 8.3 | 1 | 5.6
CCO[C@@H]1OC(C(=O)Nc2ccccc2)=C[C@H](c2ccc(Br)cc2)[C@H]1CCCO | 0.4 | 0.7 | 56.1* | 0.8 | 12.4
CCOC(=O)c1c2ccc(OCC(=O)N/N=C/c3ccc(Cl)cc3)cc2n2ccccc12 | 0.8 | 0.7 | 21.1 | 0.5 | 34.7
Cc1ccc(NC(=S)Nc2cccc3cnccc23)c(C)c1 | 0.4 | 0.6 | 59.1* | 0.7 | 16.5
O=C(Nc1cccc(N=Cc2cc(Cl)cc(Br)c2O)c1)c1ccco1 | 0.6 | 0.9 | 40.1 | 0.6 | 9.0
CCOC(=O)CSc1nc2c(sc(=S)n2-c2ccc(OCC)cc2)c(=O)[nH]1 | 0.5 | 1.2 | 48.0 | 1.2 | 5.4

High-throughput results: PubChem, Sanford-Burnham Center for Chemical Genomics
